One series deals with hERG (KCNH2) (Homo sapiens, UniProt Q12809). Nature of the series: in vitro.
The target of series [1] is Histamine H3 receptor (Homo sapiens, UniProt Q9Y5N1). The series is described as follows: Displacement of [3H]N-alpha-methylhistamine from human recombinant histamine H3 receptor expressed in HEK293 cells. It is filed as cell-based. On the technique in general: In a radioligand displacement assay an active substance lowers the binding of a labelled ligand.
Series [2] is described as follows: in vivo. To be noted: rat, plasma, po, 10 mg/kg.
Series [3] concerns the target Histamine H3 receptor (Mus musculus, UniProt P58406). The series is described as follows: Displacement of [3H]N-alpha-methylhistamine from mouse brain histamine H3 receptor.
Series [4] is described as follows: in vivo. To be noted: ICR, mouse, brain/plasma, po, 30 mg/kg.
The test system of series [5] is Mus musculus. The series is described as follows: Ex vivo displacement of [3H]N-alpha-methylhistamine from histamine H3 receptor in ICR mouse at 10 mg/kg, po by receptor occupancy assay relative to control.
For series [6], the system named is Mus musculus. Nature of the series: Ex vivo displacement of [3H]N-alpha-methylhistamine from histamine H3 receptor in ICR mouse at 10 mg/kg, po by receptor occupancy assay relative to control. The series is classed as functional. The method, boiled down:
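ICR mice dosed orally at 10 mg/kg. Cortex dissected 4 h after dosing and homogenized in ice-cold 50 mM Na2HPO4–KH2PO4 buffer pH 6.8, then frozen at −80 °C for at least 12 h. Protein measured by BCA. Incubation 30 min at room temperature, in quadruplicate. Stopped by filtration on PEI-presoaked GF/B plates and counted. Specific binding calculated as total minus nonspecific.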

For series [7], the target named is Histamine H3 receptor (Cavia porcellus, UniProt Q9JI35). The series is described as follows: Antagonist activity at guinea pig jejunum histamine H3 receptor by electric field stimulation assay. It is filed as functional, tissue-based. The following applies: read-out: pA2 (converted).
Series [8] is described as follows: AUC (0 to 24 hrs) in monkey at 3 mg/kg, po. Also noted: time < 24 hr, dose 3 mg/kg, route oral. The following applies: rhesus monkey, plasma. The series is classed as ADME, organism-based, Macaca mulatta. The method, boiled down:
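Monkeys dosed orally at 3 mg/kg. AUC calculated over 0–24 h.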

A short description of series [9]: Cmax in rat. It is filed as ADME, organism-based. The following applies: in vivo. The method, boiled down: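 Rats dosed orally at 10 mg/kg. Cmax taken from the plasma profile.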
Series [10] can be described thus: Cmax in monkey. The series is classed as ADME, organism-based, Macaca mulatta. To be noted: rhesus monkey, in vivo. The method, boiled down: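 Monkeys dosed orally at 3 mg/kg. Cmax taken from the plasma profile.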

Each structure is given as a SMILES string.

The text below walks through data of ChEMBL document CHEMBL1154162, “Synthesis and structure-activity relationships of 2-(1,4'-bipiperidin-1'-yl)thiazolopyridine as H3 receptor antagonists” (Bioorg Med Chem Lett, 2009).

Histamine H3 receptor (Homo sapiens, UniProt Q9Y5N1), sequence (Q9Y5N1 whole entry): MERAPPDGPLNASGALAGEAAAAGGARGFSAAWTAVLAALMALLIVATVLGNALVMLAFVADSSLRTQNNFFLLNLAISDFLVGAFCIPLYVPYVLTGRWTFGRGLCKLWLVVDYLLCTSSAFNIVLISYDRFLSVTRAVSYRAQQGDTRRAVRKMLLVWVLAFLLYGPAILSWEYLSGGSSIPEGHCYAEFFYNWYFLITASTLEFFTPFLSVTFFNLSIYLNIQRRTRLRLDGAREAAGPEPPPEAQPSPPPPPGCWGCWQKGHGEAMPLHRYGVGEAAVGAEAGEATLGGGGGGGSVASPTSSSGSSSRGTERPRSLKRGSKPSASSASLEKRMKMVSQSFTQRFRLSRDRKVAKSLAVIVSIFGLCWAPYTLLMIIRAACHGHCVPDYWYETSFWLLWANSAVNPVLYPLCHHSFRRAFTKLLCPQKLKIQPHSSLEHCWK
hERG (KCNH2), sequence (Q12809 whole entry): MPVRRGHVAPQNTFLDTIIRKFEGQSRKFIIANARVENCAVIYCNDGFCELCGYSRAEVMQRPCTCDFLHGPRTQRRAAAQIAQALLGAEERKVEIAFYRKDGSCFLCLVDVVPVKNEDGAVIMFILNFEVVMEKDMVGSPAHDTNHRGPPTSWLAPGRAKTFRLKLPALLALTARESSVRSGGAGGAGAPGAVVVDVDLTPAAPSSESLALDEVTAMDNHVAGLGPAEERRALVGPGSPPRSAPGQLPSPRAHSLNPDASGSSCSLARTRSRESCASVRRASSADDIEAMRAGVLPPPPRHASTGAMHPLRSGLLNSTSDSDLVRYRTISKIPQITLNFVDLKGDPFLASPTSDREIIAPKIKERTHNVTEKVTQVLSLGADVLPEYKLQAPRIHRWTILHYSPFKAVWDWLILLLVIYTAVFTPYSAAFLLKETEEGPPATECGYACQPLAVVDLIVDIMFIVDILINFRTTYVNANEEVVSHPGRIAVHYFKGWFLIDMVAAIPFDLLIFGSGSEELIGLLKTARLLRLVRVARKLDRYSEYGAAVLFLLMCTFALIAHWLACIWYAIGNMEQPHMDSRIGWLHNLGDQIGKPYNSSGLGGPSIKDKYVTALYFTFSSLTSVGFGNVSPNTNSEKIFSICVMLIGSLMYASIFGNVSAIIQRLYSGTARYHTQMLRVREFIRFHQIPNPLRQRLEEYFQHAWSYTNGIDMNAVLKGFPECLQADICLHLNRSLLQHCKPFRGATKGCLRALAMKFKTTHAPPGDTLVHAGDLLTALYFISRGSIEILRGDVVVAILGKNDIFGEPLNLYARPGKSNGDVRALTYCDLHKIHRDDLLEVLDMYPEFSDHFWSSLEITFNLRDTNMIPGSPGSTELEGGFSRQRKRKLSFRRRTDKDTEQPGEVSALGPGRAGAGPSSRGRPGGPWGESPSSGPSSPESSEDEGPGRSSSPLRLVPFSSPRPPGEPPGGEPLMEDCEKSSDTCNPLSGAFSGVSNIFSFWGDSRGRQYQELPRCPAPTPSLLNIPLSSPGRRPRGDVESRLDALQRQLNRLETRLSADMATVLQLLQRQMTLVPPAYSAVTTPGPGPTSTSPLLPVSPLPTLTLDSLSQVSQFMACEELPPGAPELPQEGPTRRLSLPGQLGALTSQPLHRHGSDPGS
Histamine H3 receptor (Mus musculus, UniProt P58406), sequence (P58406 whole entry): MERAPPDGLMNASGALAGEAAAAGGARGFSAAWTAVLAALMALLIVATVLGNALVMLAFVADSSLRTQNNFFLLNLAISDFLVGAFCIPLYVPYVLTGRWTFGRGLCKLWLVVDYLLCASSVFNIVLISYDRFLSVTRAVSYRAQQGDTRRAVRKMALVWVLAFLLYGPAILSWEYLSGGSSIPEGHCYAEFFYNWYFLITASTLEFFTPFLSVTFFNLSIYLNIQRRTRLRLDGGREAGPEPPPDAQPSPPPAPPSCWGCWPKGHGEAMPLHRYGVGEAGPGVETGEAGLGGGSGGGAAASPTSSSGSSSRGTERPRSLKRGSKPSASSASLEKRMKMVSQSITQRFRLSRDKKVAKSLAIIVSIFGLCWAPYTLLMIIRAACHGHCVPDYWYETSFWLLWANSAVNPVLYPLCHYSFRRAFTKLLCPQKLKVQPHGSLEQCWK
Histamine H3 receptor (Cavia porcellus, UniProt Q9JI35), sequence (Q9JI35 whole entry): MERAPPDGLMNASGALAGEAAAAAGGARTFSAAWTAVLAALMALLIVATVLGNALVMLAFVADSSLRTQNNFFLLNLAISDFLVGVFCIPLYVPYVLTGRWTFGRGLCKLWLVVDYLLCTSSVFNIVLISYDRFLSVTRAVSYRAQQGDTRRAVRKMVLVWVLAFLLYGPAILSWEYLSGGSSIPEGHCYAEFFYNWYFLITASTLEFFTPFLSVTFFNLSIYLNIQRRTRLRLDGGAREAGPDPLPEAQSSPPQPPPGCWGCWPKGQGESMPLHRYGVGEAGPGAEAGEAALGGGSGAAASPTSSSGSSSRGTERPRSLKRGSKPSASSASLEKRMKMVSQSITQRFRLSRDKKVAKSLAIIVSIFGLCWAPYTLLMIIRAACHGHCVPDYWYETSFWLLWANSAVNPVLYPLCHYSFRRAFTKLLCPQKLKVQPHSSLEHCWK

For the molecule `Nc1cnc(-c2cnc3nc(N4CCC(N5CCCCC5)CC4)sc3c2)cn1`, the inhibition (in general, the relative decrease from the control value, in per cent) at 10 µM at hERG (KCNH2) was 20%.
For the molecule `CC(=O)c1cccc(-c2cc3sc(N4CCC(N5CCCCC5)CC4)nc3cn2)c1`, the Ki (commonly a dissociation constant, usually derived from enzyme kinetics or from competition with a known ligand) at Histamine H3 receptor [1] amounted to 0.08 µM.
In turn, `COc1cc(-c2cnc3nc(N4CCC(N5CCCCC5)CC4)sc3c2)ccn1` had an inhibition at 10 µM on hERG (KCNH2) of 98%.
Regarding `CC(=O)Nc1cnc2nc(N3CCC(N4CCCCC4)CC3)sc2c1`, on Histamine H3 receptor [1], the inhibition constant Ki was determined as 0.031 µM.
For the molecule `COc1cc(-c2cc3sc(N4CCC(N5CCCCC5)CC4)nc3cn2)ccn1`, on hERG (KCNH2), the inhibition at 10 µM was 91%.
With `Oc1ccc(-c2cc3sc(N4CCC(N5CCCCC5)CC4)nc3cn2)cc1`, on Histamine H3 receptor [1], the Ki came out at 0.213 µM.
On the same count and under the same terms, the figure for `Clc1ccc2nc(N3CCC(N4CCCCC4)CC3)sc2n1` is 1.7 µM; for `c1cc2sc(N3CCC(N4CCCCC4)CC3)nc2cn1` it is 0.128 µM.
In the case of `CC(=O)c1cccc(-c2cnc3nc(N4CCC(N5CCCCC5)CC4)sc3c2)c1`, at Histamine H3 receptor [1], the Ki was determined as 0.033 µM.
In the case of `N#Cc1cc(-c2cnc3nc(N4CCC(N5CCCCC5)CC4)sc3c2)ccc1F`, the exposure AUC(0-t) (commonly exposure summed from dosing to a finite time, without extrapolation to infinity) at 6 h in the series “in vivo [2]” stood at 0.339 µg·h/mL.
On to `N#Cc1cnc2nc(N3CCC(N4CCCCC4)CC3)sc2c1`, for which the Ki at Histamine H3 receptor [1] worked out at 0.036 µM.
`Fc1ncccc1-c1cc2sc(N3CCC(N4CCCCC4)CC3)nc2cn1` gave an inhibition at 10 µM at hERG (KCNH2) of 88%.
As for `Brc1cnc2nc(N3CCC(N4CCCCC4)CC3)sc2c1`, the Ki on Histamine H3 receptor [1] was 0.141 µM.
Still for that read-out and setting: with `Nc1cc2sc(N3CCC(N4CCCCC4)CC3)nc2cn1` the figure was 0.073 µM.
As to `Clc1cc2sc(N3CCC(N4CCCCC4)CC3)nc2cn1`, the inhibitory constant (Ki) at Histamine H3 receptor [3] amounted to 0.075 µM. In addition, in “in vivo [2]”, the AUC(0-t) at 6 h stood at 0.056 µg·h/mL. Further, in the series “in vivo [4]”, the concentration ratio (Kp) (usually tissue or fluid exposure divided by exposure in the circulation) at 96 h was 4.52. The same molecule came in with an inhibition at 10 µM against hERG (KCNH2) of 59%. Further, the Activity with Mus musculus [5] stood at 80%.
In the case of `CC(=O)Nc1cc2sc(N3CCC(N4CCCCC4)CC3)nc2cn1`, the inhibitory constant (Ki) on Histamine H3 receptor [1] was 0.053 µM.
Take `CC(=O)Nc1ccc(-c2cnc3nc(N4CCC(N5CCCCC5)CC4)sc3c2)cn1`: the affinity on Histamine H3 receptor [3], expressed as Ki, was 0.02 µM. Also, in the series with Mus musculus [6], the Activity was 45%. The same molecule came in with an inhibition at 10 µM against hERG (KCNH2) of 20%.
On to `c1cnc2nc(N3CCC(N4CCCCC4)CC3)sc2c1`, for which the inhibition constant (Ki) at Histamine H3 receptor [1] was determined as 0.139 µM.
Consider `COc1cccc(-c2cnc3nc(N4CCC(N5CCCCC5)CC4)sc3c2)c1`, for which the Ki at Histamine H3 receptor [1] is 0.14 µM.
For the molecule `Oc1ccc(-c2cc3sc(N4CCC(N5CCCCC5)CC4)nc3cn2)cn1`, at Histamine H3 receptor [3], the inhibitory constant (Ki) was determined as 0.02 µM. This molecule also gave an Activity with Mus musculus [6] of 1%.
With `COc1cccc(-c2cc3sc(N4CCC(N5CCCCC5)CC4)nc3cn2)c1`, on Histamine H3 receptor [1], the Ki was 0.23 µM.
Still for that read-out and setting: the figure for `Clc1cnc2nc(N3CCC(N4CCCCC4)CC3)sc2c1` is 0.125 µM.
As to `Fc1cc(-c2cc3sc(N4CCC(N5CCCCC5)CC4)nc3cn2)ccn1`, at 10 µM the inhibition on hERG (KCNH2) was 85%.
At Histamine H3 receptor [3], `c1ncc(-c2cnc3nc(N4CCC(N5CCCCC5)CC4)sc3c2)cn1` gave a Ki of 0.066 µM. In addition, in the series on Mus musculus [6], the Activity amounted to 0%. The inhibition at 10 µM on hERG (KCNH2) stood at 30%.
On to `N#Cc1cc(-c2cc3sc(N4CCC(N5CCCCC5)CC4)nc3cn2)ccc1F`, for which the Ki at Histamine H3 receptor [1] worked out at 0.046 µM.
For the molecule `N#Cc1cc2sc(N3CCC(N4CCCCC4)CC3)nc2cn1`, on Histamine H3 receptor [1], the Ki turned out to be 0.035 µM.
On the same count and under the same terms, the figure for `Nc1cnc2nc(N3CCC(N4CCCCC4)CC3)sc2c1` is 0.079 µM; for `N#Cc1ccc(-c2cc3sc(N4CCC(N5CCCCC5)CC4)nc3cn2)cc1` it is 0.126 µM.
In the case of `CCCN1CCN(c2nc3cnccc3s2)CC1`, the Kb at Histamine H3 receptor [7] was 0.0562 µM.
As to `Oc1ccc(-c2cnc3nc(N4CCC(N5CCCCC5)CC4)sc3c2)cc1`, the inhibition constant (Ki) at Histamine H3 receptor [1] worked out at 0.059 µM.
`Fc1ccc(-c2cc3sc(N4CCC(N5CCCCC5)CC4)nc3cn2)cn1` came in with a Ki at Histamine H3 receptor [3] of 0.089 µM. The Activity in the series with Mus musculus [6] is recorded as 95%. The same molecule gave an exposure AUC(0-t) at 24 h in [8] of 0.624 µg·h/mL. For the same molecule, the Cmax – broadly, the highest concentration seen after dosing – in series [9] was 0.234 µg/mL; in series [10], 0.033 µg/mL. This molecule also displayed an area under the curve AUC(0-t) at 6 h in the series “in vivo [2]” of 1.07 µg·h/mL.
As to `Nc1ccc(-c2cnc3nc(N4CCC(N5CCCCC5)CC4)sc3c2)cn1`, the Activity in the series with Mus musculus [6] is on record as 3%.
